# Test results taken from ChEMBL document CHEMBL1649081, “Arylpiperazines for management of benign prostatic hyperplasia: design, synthesis, quantitative structure-activity relationships, and pharmacokinetic studies” (J Med Chem, 2011).
# Values joined by “and” are separate entries in the source; they are usually repeats but may differ in a detail not shown here. Equal entries are not always repeated. Active and inactive are the calls of the source. The calls are words filed in the database; no cut-off is given here.
# Experiments:
# [1] = (§1) […] in Sprague-Dawley rat model […] assessed as reduction in prostate weight at 10 mg/k, po administered daily for 21 days measured after 24 hrs post last dose; type: functional
# Summary of the method: (§2)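 Adult mature Sprague-Dawley rats (n = 5) received an oral 10.0 mg/kg dose as a water/gum acacia suspension daily for 21 days. Controls received vehicle, and a reference antiandrogen served as positive control. At autopsy 24 h after the last dose, prostates were dissected and weighed.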
# [2] = target: Estrogen receptor beta (Homo sapiens) (UniProt Q92731); assay: Induction of ERbeta in human LNCAP cells at 10 umol relative to control; type: cell-based
# Chain of Estrogen receptor beta (Homo sapiens) (Q92731 whole entry): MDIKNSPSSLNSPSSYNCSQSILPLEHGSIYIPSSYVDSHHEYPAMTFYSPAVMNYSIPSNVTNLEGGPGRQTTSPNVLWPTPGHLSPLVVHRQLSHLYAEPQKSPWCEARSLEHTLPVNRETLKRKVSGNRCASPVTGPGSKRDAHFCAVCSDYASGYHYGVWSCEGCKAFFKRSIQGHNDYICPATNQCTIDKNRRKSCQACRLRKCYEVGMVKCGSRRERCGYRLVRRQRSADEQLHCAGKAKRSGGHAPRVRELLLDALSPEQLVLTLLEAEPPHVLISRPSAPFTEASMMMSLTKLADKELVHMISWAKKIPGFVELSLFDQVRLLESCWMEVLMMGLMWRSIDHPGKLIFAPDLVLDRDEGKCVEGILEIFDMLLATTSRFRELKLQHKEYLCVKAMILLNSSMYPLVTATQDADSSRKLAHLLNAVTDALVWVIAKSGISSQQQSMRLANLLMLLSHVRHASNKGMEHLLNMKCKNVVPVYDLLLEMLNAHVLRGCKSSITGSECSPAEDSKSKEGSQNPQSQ
# Summary of the method: (§3)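 LNCaP cells were grown in RPMI-1640 with 10% FCS, penicillin and streptomycin on gelatin-coated plates to 80% confluence, then treated at 10.0 μmol for 24 h, with flutamide as comparator. Total RNA was extracted with Trireagent, and ER-α/ER-β mRNA was measured by real-time PCR. Results are fold change versus control, mean ± SE of three values.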
# [3] = Tmax in Sprague-Dawley rat hypothalamus at 10 mg/kg, po administered as single dose after 2 hrs; type: ADME, organism-based; design: dose 10 mg/kg, route oral
# Summary of the method: (§4)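 Male Sprague-Dawley rats were fasted overnight (12-16 h) and given a single oral 10 mg/kg dose, n = 3 per time point. Animals were killed at intervals up to 24 h and serum, prostate and hypothalamus collected; hypothalamus was pooled from three rats. Analysis was by HPLC (0.01 M sodium acetate pH 6.0/acetonitrile 30:70; LLOQ 10 ng/mL), with noncompartmental parameters.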
# [4] = Mean residence time in Sprague-Dawley rat prostate gland at 10 mg/kg, po administered as single dose; type: ADME, organism-based; design: dose 10 mg/kg, route oral; summary of the method: as §4
# [5] = Tmax in Sprague-Dawley rat serum at 10 mg/kg, po administered as single dose after 1 hr; type: ADME, organism-based; design: dose 10 mg/kg, route oral; summary of the method: as §4
# [6] = Tmax in Sprague-Dawley rat hypothalamus at 10 mg/kg, po administered as single dose after 1 hr; type: ADME, organism-based; design: dose 10 mg/kg, route oral; summary of the method: as §4
# [7] = Tmax in Sprague-Dawley rat serum at 10 mg/kg, po administered as single dose after 2 hrs; type: ADME, organism-based; design: dose 10 mg/kg, route oral; summary of the method: as §4
# [8] = Cmax in Sprague-Dawley rat hypothalamus at 10 mg/kg, po administered as single dose after 2 hrs; type: ADME, organism-based; design: dose 10 mg/kg, route oral; summary of the method: as §4
# [9] = Mean residence time in Sprague-Dawley rat hypothalamus at 10 mg/kg, po administered as single dose; type: ADME, organism-based; design: dose 10 mg/kg, route oral; summary of the method: as §4
# [10] = AUC (0 to t) in Sprague-Dawley rat prostate gland at 10 mg/kg, po administered as single dose; type: ADME, organism-based; design: dose 10 mg/kg, route oral; details: in vivo; summary of the method: as §4
# [11] = target: T1, Estrogen receptor (Homo sapiens) (UniProt P03372); assay: Induction of ERalpha in human prostate cells at 10 umol relative to control; type: cell-based
# T1 sequence (whole entry): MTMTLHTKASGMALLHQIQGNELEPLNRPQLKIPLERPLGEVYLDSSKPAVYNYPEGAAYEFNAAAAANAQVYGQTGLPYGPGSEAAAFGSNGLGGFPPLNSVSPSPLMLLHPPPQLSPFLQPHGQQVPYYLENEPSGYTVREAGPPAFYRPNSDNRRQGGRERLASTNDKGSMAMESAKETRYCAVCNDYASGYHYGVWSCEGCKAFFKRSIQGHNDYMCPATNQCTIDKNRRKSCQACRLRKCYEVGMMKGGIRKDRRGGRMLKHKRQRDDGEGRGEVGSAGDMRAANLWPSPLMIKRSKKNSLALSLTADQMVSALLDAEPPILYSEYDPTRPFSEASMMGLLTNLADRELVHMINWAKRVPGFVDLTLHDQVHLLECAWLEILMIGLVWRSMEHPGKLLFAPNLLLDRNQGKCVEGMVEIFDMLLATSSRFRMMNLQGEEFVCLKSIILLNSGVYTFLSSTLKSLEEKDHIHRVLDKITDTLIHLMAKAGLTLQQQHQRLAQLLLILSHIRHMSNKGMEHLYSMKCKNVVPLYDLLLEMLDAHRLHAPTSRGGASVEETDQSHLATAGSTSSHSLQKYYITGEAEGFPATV
# Summary of the method: (§5)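 ER-α and ER-β mRNA were measured by real-time PCR in two cell types: primary BPH-derived human stromal cells (passages 4-6; DMEM/Ham's F-12, 10% FCS) and LNCaP cells (RPMI-1640, 10% FCS, gelatin-coated). Cells at 80% confluence were treated with 10.0 μmol for 24 h, then total RNA was extracted. Results are fold change versus control, mean ± SE of three values.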
# [12] = Tmax in Sprague-Dawley rat prostate gland at 10 mg/kg, po administered as single dose after 1 hr; type: ADME, organism-based; design: dose 10 mg/kg, route oral; summary of the method: as §4
# [13] = Cmax in Sprague-Dawley rat prostate gland at 10 mg/kg, po administered as single dose after 1 hr; type: ADME, organism-based; design: dose 10 mg/kg, route oral; summary of the method: as §4
# Serum [14] = assay: AUC (0 to t) in Sprague-Dawley rat serum at 10 mg/kg, po administered as single dose; type: ADME, organism-based; design: dose 10 mg/kg, route oral; details: in vivo; summary of the method: as §4
# Hypothalamus = assay: AUC (0 to t) in Sprague-Dawley rat hypothalamus at 10 mg/kg, po administered as single dose; type: ADME, organism-based; design: dose 10 mg/kg, route oral; details: in vivo; summary of the method: as §4
# [15] = target: Estrogen receptor beta (Homo sapiens) (UniProt Q92731); assay: Induction of ERbeta in human prostate cells at 10 umol relative to control; type: cell-based; summary of the method: as §5
# LNCaP [16] = assay: Anticancer activity against human LNCAP cells assessed as change in PSA gene expression at 10 umol after 48 hrs by RT-PCR analysis; type: functional
# Summary of the method: (§6)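 LNCaP cells (androgen-dependent human prostate cancer) were grown in RPMI-1640 with 10% FCS, 100 units/mL penicillin G and 100 μg/mL streptomycin on gelatin-coated plates. They were treated at 10 μmol for 48 h, with flutamide as positive control. PSA is reported as fold change relative to untreated control.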
# [17] = Ratio of drug level in serum to prostate in Sprague-Dawley rat at 10 mg/kg, po administered as single dos; type: ADME, organism-based, Prostate gland; design: dose 10 mg/kg, route oral; details: in vivo; summary of the method: as §4
# LNCaP [18] = assay: Anticancer activity against human LNCAP cells assessed as change in PSA gene expression at 10 umol after 48 hrs by RT-PCR analysis relative to control; type: functional; summary of the method: as §6
# [19] = Tmax in Sprague-Dawley rat prostate gland at 10 mg/kg, po administered as single dose after 2 hrs; type: ADME, organism-based; design: dose 10 mg/kg, route oral; summary of the method: as §4
# [20] = Ratio of drug level in hypothalamus to prostate in Sprague-Dawley rat at 10 mg/kg, po administered as single dos; type: ADME, organism-based; design: dose 10 mg/kg, route oral; details: in vivo; summary of the method: as §4
# [21] = Mean residence time in Sprague-Dawley rat serum at 10 mg/kg, po administered as single dose; type: ADME, organism-based; design: dose 10 mg/kg, route oral; summary of the method: as §4
# [22] = target: T1, Estrogen receptor (Homo sapiens); assay: Induction of ERalpha in human LNCAP cells at 10 umol relative to control; type: cell-based; summary of the method: as §3
# [23] = Cmax in Sprague-Dawley rat serum at 10 mg/kg, po administered as single dose after 1 hr; type: ADME, organism-based; design: dose 10 mg/kg, route oral; summary of the method: as §4
# [24] = Cmax in Sprague-Dawley rat hypothalamus at 10 mg/kg, po administered as single dose after 1 hr; type: ADME, organism-based; design: dose 10 mg/kg, route oral; summary of the method: as §4
# [25] = Cmax in Sprague-Dawley rat prostate gland at 10 mg/kg, po administered as single dose after 2 hrs; type: ADME, organism-based; design: dose 10 mg/kg, route oral; summary of the method: as §4
# Serum [26] = assay: Clearance in Sprague-Dawley rat serum at 10 mg/kg, po administered as single dose; type: ADME, organism-based; design: dose 10 mg/kg, route oral; details: in vivo; summary of the method: as §4
# [27] = Cmax in Sprague-Dawley rat serum at 10 mg/kg, po administered as single dose after 2 hrs; type: ADME, organism-based; design: dose 10 mg/kg, route oral; summary of the method: as §4
# Cancer cell lines = assay: as §1; type: functional; summary of the method: as §2
smiles,measurement,setting,value
O=[N+]([O-])c1ccc(CN2CCN(c3ncccn3)CC2)cc1,inhibition (INH),[1],15% and 24%
O=[N+]([O-])c1cc(C(F)(F)F)ccc1N1CCN(c2ccccn2)CC1,inhibition (INH),[1],15%
O=[N+]([O-])c1ccc(CN2CCN(c3ccccn3)CC2)cc1,inhibition (INH),[1],15%
O=[N+]([O-])c1ccc(N2CCN(c3cccc(C(F)(F)F)c3)CC2)c(C(F)(F)F)c1,fold change (FC),[2],16
same,Tmax,[3],2 h
same,MRT,[4],11 h
same,Tmax,[5],0.5 h
same,Tmax,[6],1 h
same,Tmax,[7],2 h
same,Cmax,[8],124 ng/g
same,MRT,[9],11.6 h
same,AUC,[10],5650 ng·h/g
same,fold change (FC),[11],3
same,Tmax,[12],1.5 h
same,Cmax,[13],442 ng/g
same,inhibition (INH),[1],15% and 24%
same,AUC,Serum [14],712 ng·h/mL
same,AUC,Hypothalamus,2000 ng·h/g
same,fold change (FC),[15],6
same,inhibition (INH),LNCaP [16],90%
same,Ratio,[17],0.13
same,fold change (FC),LNCaP [18],0.106
same,Tmax,[19],6 h
same,Ratio,[20],0.35
same,MRT,[21],6.97 h
same,fold change (FC),[22],11
same,Cmax,[23],106 ng/mL
same,Cmax,[24],99.5 ng/g
same,Cmax,[25],365 ng/g
same,CL,Serum [26],0.17 mL/min/kg
same,Cmax,[27],139 ng/mL
O=C(c1ccc(C(F)(F)F)cc1)N1CCN(c2cccc(Cl)c2)CC1,inhibition (INH),[1],10%
O=[N+]([O-])c1cc(C(F)(F)F)ccc1N1CCN(c2ccc(F)cc2)CC1,inhibition (INH),[1],15%
O=C(c1ccc(C(F)(F)F)cc1)N1CCN(c2ccccn2)CC1,inhibition (INH),[1],15%
O=[N+]([O-])c1cc(C(F)(F)F)ccc1N1CCN(c2ncccn2)CC1,inhibition (INH),[1],15% and 24%
O=C(c1ccccc1)N1CCN(c2cccc(C(F)(F)F)c2)CC1,inhibition (INH),[1],15%
O=C(c1ccccc1)N1CCN(c2ncccn2)CC1,inhibition (INH),[1],10%
O=[N+]([O-])c1ccc(N2CCN(c3ccc(F)cc3)CC2)c(C(F)(F)F)c1,inhibition (INH),[1],15% and 24%
O=[N+]([O-])c1ccccc1N1CCN(c2ccccn2)CC1,inhibition (INH),[1],15%
O=[N+]([O-])c1ccccc1N1CCN(c2cccc(C(F)(F)F)c2)CC1,Activity,Cancer cell lines,inactive
CC(C)C(=O)Nc1ccc([N+](=O)[O-])c(C(F)(F)F)c1 [FLUTAMIDE],fold change (FC),[2],14
same,inhibition (INH),LNCaP [16],99%
same,fold change (FC),LNCaP [18],0.01
same,fold change (FC),[22],11
O=[N+]([O-])c1ccc(N2CCN(c3ccccn3)CC2)c(C(F)(F)F)c1,inhibition (INH),[1],15% and 24%
O=C(c1ccccc1)N1CCN(c2cccc(Cl)c2)CC1,inhibition (INH),[1],10%
O=C(c1ccccc1[N+](=O)[O-])N1CCN(c2ccccn2)CC1,inhibition (INH),[1],15%
O=[N+]([O-])c1ccc(N2CCN(c3cccc(Cl)c3)CC2)c(C(F)(F)F)c1,inhibition (INH),[1],15% and 24%
O=[N+]([O-])c1ccccc1N1CCN(c2cccc(Cl)c2)CC1,Activity,Cancer cell lines,inactive
O=C(c1ccccc1)N1CCN(c2ccccn2)CC1,inhibition (INH),[1],10%
O=[N+]([O-])c1cc(C(F)(F)F)ccc1N1CCN(c2cccc(C(F)(F)F)c2)CC1,inhibition (INH),[1],15% and 24%
O=[N+]([O-])c1ccc(CN2CCN(c3cccc(Cl)c3)CC2)cc1,inhibition (INH),[1],15%
O=C(c1ccccc1[N+](=O)[O-])N1CCN(c2cccc(C(F)(F)F)c2)CC1,inhibition (INH),[1],15%
O=[N+]([O-])c1ccc(N2CCN(c3ccccn3)CC2)cc1,inhibition (INH),[1],15% and 24%
O=[N+]([O-])c1ccc(CN2CCN(c3cccc(C(F)(F)F)c3)CC2)cc1,inhibition (INH),[1],15%
O=C(c1ccc(C(F)(F)F)cc1)N1CCN(c2cccc(C(F)(F)F)c2)CC1,inhibition (INH),[1],15%
O=[N+]([O-])c1ccc(N2CCN(c3ncccn3)CC2)c(C(F)(F)F)c1,inhibition (INH),[1],15% and 24%
O=[N+]([O-])c1cc(C(F)(F)F)ccc1N1CCN(c2cccc(Cl)c2)CC1,inhibition (INH),[1],15%
